From ChEMBL document CHEMBL5316309, “Discovery of BAY-390, a Selective CNS Penetrant Chemical Probe as Transient Receptor Potential Ankyrin 1 (TRPA1) Antagonist” (J Med Chem, 2023)
≈ marks a conversion by molar mass, not a printed value. Calls of active or inactive are those of the source.

Tests used:
[1] = Fraction unbound in guniea pig; type: ADME, Cavia porcellus; conditions: guinea pig
Rattus norvegicus [2] = test: Reversal of complete Freund's adjuvant induced mechanical hyperalgesia in Sprague-Dawley rat assessed as paw withdrawal threshold treated with CFA for 24 hrs followed by compound addition at 3 to 30 mg/kg, po measured after 2 to 4 hrs by Dunnett's post hoc test; type: functional, organism-based; conditions: dose 3-30 mg/kg, time 2-4 hrs
Summary of the method: (§1)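 Male Sprague Dawley rats, 175–200 g, given intraplantar CFA in one hind paw. Oral dose once 24 h later in 10% DMSO/40% Solutol/50% water. Paw withdrawal threshold to pressure measured blinded on CFA and contralateral paws before CFA, at 24 h (predrug) and 2 and 4 h postdose. Two-way repeated-measures ANOVA, then Dunnett versus vehicle.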

[3] = Mutagenecity in Salmonella typhimurium by Ames test; type: toxicity; conditions: salmonella sp.
Plasma [4] = test: Unbound plasma concentration in spinal nerve ligation neuropathic pain Sprague-Dawley rat model administered at 90 mg/kg, po bid for 10 days from day 15 to day 24 post SNL surgery measured after […] of last dose; type: functional; conditions: time 242.5 hrs
[5] = molecular target: Transient receptor potential cation channel subfamily A member 1 (Homo sapiens, UniProt O75762); test: Antagonist activity at human wildtype TRPA1 channel expressed in CHO-K1 cells tagged with GCaMP6 by measuring calcium flux measured after […] by FLIPR tetra analysis; type: cell-based
Plasma [6] = test: Unbound plasma concentration in spinal nerve ligation neuropathic pain Sprague-Dawley rat model administered at 30 mg/kg, po bid for 10 days from day 15 to day 24 post SNL surgery measured after […] of last dose; type: functional; conditions: time 242.5 hrs
Plasma [7] = test: Free plasma concentration in cinnamaldehyde induced nocifensive behaviour Sprague-Dawley rat model treated with cinnamaldehyde followed compound addition at 3 to 30 mg/kg, po measured after 1 hr; type: functional; conditions: dose 3-30 mg/kg
Summary of the method: (§2)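 Free plasma level taken 1 h after oral dosing (3, 10, 30 mg/kg) in the rat intraplantar cinnamaldehyde nocifensive model.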

[8] = Unbound brain concentration in spinal nerve ligation neuropathic pain Sprague-Dawley rat model administered at 90 mg/kg, po bid for 10 days from day 15 to day 24 post SNL surgery measured after 2 to 8 hrs of last dose
[9] = Fraction unbound in Sprague-Dawley rat; type: ADME
[10] = Efflux ratio of permeability in human Caco2 cells; type: ADME, cell-based; conditions: caco-2
Rattus norvegicus [11] = test: Antiallodynic activity against spinal nerve ligation neuropathic pain Sprague-Dawley rat model assessed as reversal of mechanical allodynia administered at 90 mg/kg, po bid measured after 6 days post SNL surgery; type: functional, organism-based; conditions: time 6.0 day
Rattus norvegicus [12] = test: Protective activity in cinnamaldehyde induced nocifensive behaviour Sprague-Dawley rat model assessed as reduction in number of flinches treated with cinnamaldehyde followed compound addition at 3 to 30 mg/kg, po measured after 1 hr measured by Dunnert's post hoc test; type: functional, organism-based; conditions: dose 3-30 mg/kg
Summary of the method: (§3)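 Male Sprague Dawley rats, 175–200 g, dosed orally in 10% DMSO/40% Solutol/50% water 1 h before intraplantar injection of 50 μL cinnamaldehyde at 5 mM. Flinch number and licking duration scored blinded for 5 min. One-way ANOVA with Dunnett versus vehicle.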

Rattus norvegicus [13] = test: Antiallodynic activity against spinal nerve ligation neuropathic pain Sprague-Dawley rat model assessed as reversal of mechanical allodynia administered at 30 mg/kg, po bid for 10 days from day 15 to day 24 post SNL surgery; type: functional, organism-based; conditions: time <= 10.0 day
Summary of the method: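 Male Sprague Dawley rats, 100–120 g, had spinal nerve ligation under isoflurane. Oral dosing b.i.d. on days 15–24 post surgery in DMSO/Solutol/water 10/40/50 at 5 mL/kg; gabapentin 30 mg/kg q.d. as control. Von Frey up-and-down thresholds, blinded, on both hind paws at day 11 (baseline) and days 15, 18, 21, 24, 2 h after morning dose. Kruskal–Wallis with Dunn versus vehicle.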

[14] = Fraction unbound in mouse; type: ADME, organism-based; conditions: in vivo
[15] = Permeability form apical to basolateral side in human Caco2 cells; type: ADME, cell-based; conditions: caco-2
[16] = Metabolic stability in rat blood assessed as clearance; type: ADME, tissue-based
Plasma [17] = test: Free plasma concentration in cinnamaldehyde induced nocifensive behaviour Sprague-Dawley rat treated with CFA for 24 hrs followed by compound addition at 30 mg/kg, po measured after 4.5 hrs; type: functional
Summary of the method: (§4)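 Unbound plasma level taken 4.5 h after oral dosing (3, 10, 30 mg/kg), given 24 h after intraplantar CFA in rats.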

Rattus norvegicus [18] = test: Anti-inflammatory activity in complete Freund's adjuvant induced mechanical hyperalgesia in Sprague-Dawley rat assessed as reduction of mechanical hyperalgesia treated with CFA for 24 hrs followed by compound addition at 30 mg/kg, po measured after 4 hrs by Dunnett's post hoc test; type: functional, organism-based; summary of the method: as §1
Plasma [19] = test: Free plasma concentration in cinnamaldehyde induced nocifensive behaviour Sprague-Dawley rat treated with CFA for 24 hrs followed by compound addition at 10 mg/kg, po measured after 4.5 hrs; type: functional; summary of the method: as §4
Plasma [20] = test: Free plasma concentration in cinnamaldehyde induced nocifensive behaviour Sprague-Dawley rat model treated at 3 to 30 mg/kg, po for 1 hr followed by cinnamaldehyde addition; type: functional; conditions: dose 3-30 mg/kg; summary of the method: as §2
[21] = Unbound brain concentration in spinal nerve ligation neuropathic pain Sprague-Dawley rat model administered at 30 mg/kg, po bid for 10 days from day 15 to day 24 post SNL surgery measured after 2 to 8 hrs of last dose
[22] = Metabolic stability in rat hepatocytes; type: ADME, cell-based, Hepatocyte
[23] = Solubility of the compound in PBS buffer at pH 6.5; type: physicochemical
[24] = Lipophilicity, logD of compound; type: physicochemical; conditions: octanol/water
Plasma [25] = test: Free plasma concentration in cinnamaldehyde induced nocifensive behaviour Sprague-Dawley rat model at 10 mg/kg, po; type: functional; conditions: time 1 hrs; summary of the method: as §2
Rattus norvegicus [26] = test: Anti-inflammatory activity in complete Freund's adjuvant induced mechanical hyperalgesia in Sprague-Dawley rat assessed as reduction of mechanical hyperalgesia treated with CFA for 24 hrs followed by compound addition at 10 to 30 mg/kg, po measured after 2 hrs by Dunnett's post hoc test; type: functional, organism-based; conditions: dose 10-30 mg/kg; summary of the method: as §1
[27] = Fraction unbound in human; type: ADME
Rattus norvegicus [28] = test: Protective activity in cinnamaldehyde induced nocifensive behaviour Sprague-Dawley rat model assessed as reduction in paw licking treated with cinnamaldehyde followed compound addition at 3 to 30 mg/kg, po measured after 1 hr measured by Dunnert's post hoc test; type: functional, organism-based; conditions: dose 3-30 mg/kg; summary of the method: as §3
Plasma [29] = test: Free plasma concentration in cinnamaldehyde induced nocifensive behaviour Sprague-Dawley rat treated with CFA for 24 hrs followed by compound addition at 3 mg/kg, po measured after 4.5 hrs; type: functional; summary of the method: as §4

Sequence of Transient receptor potential cation channel subfamily A member 1 (O75762 whole entry): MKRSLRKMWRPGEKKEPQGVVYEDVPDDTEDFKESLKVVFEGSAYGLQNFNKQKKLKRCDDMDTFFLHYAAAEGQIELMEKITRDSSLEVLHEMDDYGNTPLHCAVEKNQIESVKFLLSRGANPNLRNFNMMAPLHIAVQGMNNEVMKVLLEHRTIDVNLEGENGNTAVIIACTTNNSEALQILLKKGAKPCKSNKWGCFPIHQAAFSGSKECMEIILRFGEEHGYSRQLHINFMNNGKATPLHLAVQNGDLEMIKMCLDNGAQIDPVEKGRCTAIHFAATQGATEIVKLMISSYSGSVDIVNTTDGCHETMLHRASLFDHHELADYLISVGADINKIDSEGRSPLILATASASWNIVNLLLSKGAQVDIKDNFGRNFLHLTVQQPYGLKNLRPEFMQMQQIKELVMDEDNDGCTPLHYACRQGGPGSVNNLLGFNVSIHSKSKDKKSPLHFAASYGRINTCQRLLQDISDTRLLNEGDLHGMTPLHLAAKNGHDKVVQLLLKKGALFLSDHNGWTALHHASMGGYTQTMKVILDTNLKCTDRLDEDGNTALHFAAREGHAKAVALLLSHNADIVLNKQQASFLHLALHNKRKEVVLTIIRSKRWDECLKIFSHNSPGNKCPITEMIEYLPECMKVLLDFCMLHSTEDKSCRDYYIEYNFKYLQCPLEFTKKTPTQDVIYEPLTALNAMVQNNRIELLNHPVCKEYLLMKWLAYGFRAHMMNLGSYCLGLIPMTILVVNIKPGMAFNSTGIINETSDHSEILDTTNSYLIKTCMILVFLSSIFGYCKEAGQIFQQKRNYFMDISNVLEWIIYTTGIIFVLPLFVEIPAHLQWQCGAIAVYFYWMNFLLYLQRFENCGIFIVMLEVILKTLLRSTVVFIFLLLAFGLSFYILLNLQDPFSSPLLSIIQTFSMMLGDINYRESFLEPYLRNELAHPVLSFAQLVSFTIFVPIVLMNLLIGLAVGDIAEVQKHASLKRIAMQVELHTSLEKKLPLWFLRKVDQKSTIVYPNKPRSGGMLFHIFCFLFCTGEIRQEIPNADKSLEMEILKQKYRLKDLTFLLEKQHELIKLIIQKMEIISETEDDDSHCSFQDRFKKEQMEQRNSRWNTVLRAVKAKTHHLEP

O[C@]1(C(F)(F)F)CCCC[C@H]1Nc1ccc(F)cc1 [BAY-390]
fraction unbound [1]: 0.097 | Activity (Rattus norvegicus [2]): Active | Activity [3]: Non-Toxic | Cp(f) (Plasma [4]): 201 nM | IC50 [5]: 35 nM | Cp(f) (Plasma [6]): 115 nM | Cp(f) (Plasma [7]): 10 nM | unbound brain concentration [8]: 61 nM | fraction unbound [9]: 0.06 | Ratio [10]: 0.6 | Activity (Rattus norvegicus [11]): Active | Activity (Rattus norvegicus [12]): Active | Activity (Rattus norvegicus [13]): inactive | fraction unbound [14]: 0.081 | permeability [15]: 29.3 ×10⁻⁶ cm/s | CL [16]: 40 mL/min/kg | Cp(f) (Plasma [17]): 103 nM | Activity (Rattus norvegicus [18]): Active | Cp(f) (Plasma [19]): 10 nM | Cp(f) (Plasma [20]): 115 nM | unbound brain concentration [21]: 33 nM | Stability [22]: Stable | solubility [23]: 56 µg/mL (≈ 202 µM) | logD [24]: 3 | Cp(f) (Plasma [25]): 35 nM | Activity (Rattus norvegicus [26]): Active | fraction unbound [27]: 0.12 | Activity (Rattus norvegicus [28]): Active | Cp(f) (Plasma [29]): 7 nM
